Screening results as filed in PubChem BioAssay.
HDAC3 inh: human HDAC3 inhibition. recombinant HDAC3, fluorogenic peptide/trypsin coupled, fluorescence. inhibition, % at 8.3 µM. actives 0.15% (n = 320,000); in the data active = inhibition above about 26%, passing the limit was not always enough; inconclusive = no clear call, values can overlap the other calls
Target sequence (O15379 whole entry, looked up): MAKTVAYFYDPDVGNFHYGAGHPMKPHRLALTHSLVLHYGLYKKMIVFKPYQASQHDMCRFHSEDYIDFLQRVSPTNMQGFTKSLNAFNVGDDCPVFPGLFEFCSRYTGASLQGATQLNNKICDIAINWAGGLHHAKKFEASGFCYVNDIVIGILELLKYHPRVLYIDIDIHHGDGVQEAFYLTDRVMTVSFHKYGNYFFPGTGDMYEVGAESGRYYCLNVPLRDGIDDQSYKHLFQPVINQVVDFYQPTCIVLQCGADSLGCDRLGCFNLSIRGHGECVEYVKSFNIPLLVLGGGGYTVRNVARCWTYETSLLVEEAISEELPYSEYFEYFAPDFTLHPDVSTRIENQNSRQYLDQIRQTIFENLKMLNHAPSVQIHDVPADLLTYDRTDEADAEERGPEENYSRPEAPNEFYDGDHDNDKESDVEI
AI-2 QS mod: Vibrio harveyi AI-2 quorum sensing modulation | Vibrio harveyi JMH597 AI-2 luminescence/OD600 ratio, 9 h; stronger effect = lower value; strain lacks LuxN and CqsS sensors; 0 = neutral-control median | activity change, % at 7.5 µM | actives 0.4% (n = 300,000) | AID 2094; in the data active = activity change below about -75%, passing the limit was not always enough; inconclusive = no clear call, values can overlap the other calls;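 also: luminescence divided by OD600 gain over 9 h not by final OD600 alone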
Bfl-1 A1 inh: inhibitors of the anti-apoptotic protein A1, read as caspase activation | MEF A1-2A-BIM cells, Caspase-Glo 3/7 luminescence, 3 h; percent of clofoctol response, vehicle zero | caspase activation, % (no concentration beside the values) | actives 0.066% (n = 330,000) | AID 2462;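 active = over half of replicate activation scores above 10%, or exactly half above 10 with the replicate mean above 10; inconclusive = replicate mean below 10 yet half the replicates above 10; inactive = over half of replicates below 10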
LANA-H2B inh: blocks KSHV LANA binding to histone H2A/H2B | actives 0.6% (n = 320,000) | inhibition, % (no concentration beside the values) | cell-free LANA-H2A/H2B peptide, fluorescence polarization | Q9QR71; in the data active = inhibition mostly above about 10%, no sharp cut-off; inactive = mostly below about 6.7%
ATG4B inh: inhibitors of human ATG4B cysteine protease; Q9Y4P1; actives 0.51% (n = 340,000); inhibition, % at 8.33 µM; ATG4B cleavage of LC3-PLA2, NBD-HPC fluorescence, 1 h; in the data active = inhibition above about 40%
HKDC1 inh: HKDC1 (human) hexokinase inhibition. actives 0.16% (n = 340,000). AID 493160. inhibition, % at 20 µM. recombinant HKDC1, G6PDH/diaphorase resazurin coupled fluorescence. Q2TB90;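 active = inhibition above about 35% when tested at 20 µM, limit read from the data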;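 also: plate controls were DMSO wells with enzyme for no effect and DMSO wells lacking enzyme for full effect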
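System: Recombinant HKDC1 hexokinase | Amount: HKDC1 at 5 µg/mL | Reagent: Glucose with 1 mM ATP | Doses: Single 20 µM dose | Incubation: Reaction time 90 min, room temperature, protected from light | Signal: Coupled resazurin fluorescence, excitation 525 nm, emission 613 nm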
An asterisk follows results filed as active; ? = inconclusive; nt = no result given; + = active, no number. Rows were chosen to be rich in hits. Some 1.8% of all compounds tested hit in one or more screens of this group.

SMILES | HDAC3 inh | AI-2 QS mod | Bfl-1 A1 inh | LANA-H2B inh | ATG4B inh | HKDC1 inh
O=C(Nc1ccnn1C1CCN(Cc2ccc(CO)o2)CC1)c1ccccc1 | 1 | 29 | 1 | -8 | 19 | -5
CC1CCN(S(=O)(=O)c2ccc(NC(=O)Cc3ccc(S(=O)(=O)N4CCOCC4)s3)cc2)CC1 | -4 | 29 | -1 | + | -7 | 0
C#CCNC(=O)C1=C[C@H](c2coc3ccccc3c2=O)C[C@H](OCc2ccc(CO)cc2)O1 | -5 | 8 | -1 | -4 | 0 | -1
Oc1[nH]c2ccccc2c1C1=NCCCC1 | 16 | 23 | 0 | 21* | -6 | -9
N#Cc1c(NC(=O)c2ccccc2Cl)n(Cc2ccccc2)c2nc3ccccc3nc12 | -3 | nt | 0 | -401 | 52* | 8
O=C(Nc1cccc(S(=O)(=O)N2CCOCC2)c1)c1ccc(=O)[nH]c1 | -10 | nt | 0 | -5 | 0 | 0
O=C(CNc1ccc2ccccc2c1)N/N=C/c1ccc([N+](=O)[O-])o1 | -3 | -92* | 0 | 11 | -9 | 11
COc1ccc(/C=C2\C(=O)NCC(=O)N2C)cc1 | -4 | -2 | 1 | 14* | 3 | 5
O=C(CCc1ccccc1)Nc1ccc(S(=O)(=O)N2CCCC2)cc1 | -5 | -89* | -3 | 2 | -13 | -1
Cc1ccc(NC(=O)c2cc(S(=O)(=O)Nc3ccc(C)cc3)cs2)cc1 | 2 | -79* | 0 | -2 | -7 | 3
Cc1c(Br)cc(C(=O)NC2CCCCC2)c(C)c1C | 3 | 14 | 0 | 0 | -7 | -6
Cc1nc2c(C(=O)NCc3ccccc3)c[nH]n2c(=O)c1Cl | -5 | 14 | 0 | 3 | -2 | -6
c1ccc(CNc2ccc(N3CCOCC3)cc2)cc1 | 3 | nt | -5 | 17* | -5 | 5
O=[N+]([O-])c1ccc(S(=O)(=O)NN=CCCc2ccccc2)cc1 | nt | nt | nt | nt | 0 | -2
CS(=O)(=O)N(Cc1ccccc1)c1ccc(C(=O)N2CCN(c3cccc(Cl)c3)CC2)cc1 | 0 | 10 | 1 | 0 | 56* | 13
Cc1ccc(S(=O)(=O)N(C)c2ccc(C(=O)NCC(c3ccco3)N(C)C)cc2)cc1 (stereo not given) | -1 | nt | -1 | 35* | 0 | -1
CC(C)(C)c1ccc(C2(C)NC(=O)N(CC(=O)Nc3ccc4c(c3)OCO4)C2=O)cc1 (stereo not given) | 10 | -60 | 0 | -1 | -11 | 9
COc1cc(C2c3[nH]c4ccccc4c3CC3COC(=O)N32)cc(OC)c1O (stereo not given) | nt | nt | nt | nt | 6 | 10
O=C(COC(=O)/C=C/c1ccco1)NCc1ccc2c(c1)OCO2 | 12 | 21 | 1 | 0 | 2 | -1
Cn1ncc(Cl)c1C(=O)NCC1CCCO1 (stereo not given) | -2 | 0 | -1 | 14* | -6 | -6
COc1ccc(NC(=O)C2(S(=O)(=O)c3ccc(C)cc3)CC2)cc1OC | -2 | 3 | 1 | 26* | -14 | 2
Cc1[nH]c2ccccc2c1/C=N/Nc1cccc(C(=O)O)c1 | 1 | -1 | -2 | -6 | 1 | 3
Cc1ccc(S(=O)(=O)N2CCN(C(=O)C3CCN(C(=O)c4ccc(F)cc4)CC3)CC2)c(C)c1 | -1 | 4 | -1 | 22* | 0 | -6
CC(C)(Cc1ccccc1)NC(=O)C(=O)c1cn(CC(=O)N2CCOCC2)c2ccccc12 | -3 | 12 | -1 | 39* | -5 | 3
Cc1csc(NC(=O)c2cccc([N+](=O)[O-])c2C(=O)O)n1 | 8 | 3 | 2 | -6 | -5 | 0
SMILES | HDAC3 inh | AI-2 QS mod | Bfl-1 A1 inh | LANA-H2B inh | ATG4B inh | HKDC1 inh
CC(=O)NC1(c2ccccc2)CCN(CC(=O)N2CCC(C)CC2)CC1 | -5 | 9 | 0 | 6 | 0 | -8
O=C(CN1C(=O)NC2(CCCCCC2)C1=O)NCCc1ccccc1 | 2 | nt | 1 | 186* | -8 | -3
COc1ccc(C(=O)n2cnnc2N)cc1 | 81* | 4 | -1 | 0 | -10 | 5
CCOc1cc(C2C3=C(CCCC3=O)Nc3nc(C(=O)OC)nn32)ccc1OC (stereo not given) | 2 | 38 | 0 | 20* | 1 | 9
Cc1ccccc1OCC(=O)N/N=C/c1ccccn1 | -6 | 18 | 0 | 27* | -9 | -7
CN(C)CC/C=C1\c2ccccc2COc2ccccc21 | nt | 20 | nt | 70* | -4 | -2
C=CCn1c(SCC(=O)Nc2ccc(-c3nc4ccc(C)cc4s3)cc2)nnc1-c1ccccc1 | -11 | 9 | -1 | 159* | 8 | -5
COc1cccc(CNC(=O)COC(=O)c2cccc(S(=O)(=O)N3CCCC3)c2)c1 | nt | nt | nt | nt | -5 | -5
Cc1ccccc1OCC(=O)Nc1ccc(S(=O)(=O)N2CCCC2)cc1 | nt | -79* | 1 | nt | -4 | -3
Cc1cccc(NC(=O)CNC(=O)Cn2cc(C(F)(F)F)cc(Cl)c2=O)c1C | nt | nt | nt | nt | -10 | -6
COc1cc(C(=O)NCCc2ccc(S(=O)(=O)N3CCCC3)cc2)cc(OC)c1OC | -1 | 29 | 0 | -2 | -7 | -15
COc1ccc(CC(=O)NCc2nc(-c3ccccc3)no2)cc1 | -5 | -77* | 1 | -4 | -4 | 3
O=C(Nc1ccccc1)Nc1ncc([N+](=O)[O-])s1 | nt | -86* | nt | nt | 7 | 2
Cc1cc(NC(=O)CSc2nnc(-c3ccc(Br)o3)n2Cc2ccccc2)no1 | 5 | 12 | 1 | 12* | -1 | -1
NCC1CCC(C(=O)Oc2ccc(CCC(=O)O)cc2)CC1 (stereo not given) | 81* | 21 | 3 | -4 | -1 | 2
O=C(c1cccc(C(F)(F)F)c1)c1c[nH]c(C(=O)NCC2CCCO2)c1 (stereo not given) | 7 | 15 | -1 | + | 5 | 0
COc1ccc(CCNC(=O)c2nc(-c3cccs3)no2)cc1OC | -9 | 13 | -1 | 0 | 1 | -10
CCn1ccc(-c2ccccc2)c(C#N)c1=O | 1 | -1 | -1 | -2 | -5 | -4
O=C(Nc1ccc(Nc2ccccc2)cc1)c1ccc(Cl)cc1 | -4 | -23 | 0 | -1 | -3 | -2
CC(C)CC(=O)c1c[nH]c(C(=O)N2CCN(Cc3ccccc3)CC2)c1 | 1 | 14 | 0 | + | -12 | -4
Nc1ccc(SCC(=O)Nc2cccc([N+](=O)[O-])c2)cc1 | 5 | 21 | 0 | 71* | 3 | -4
O=C(OCC(=O)c1c[nH]c2ccccc12)c1ccc([N+](=O)[O-])s1 | 2 | -99* | -1 | 5 | -32 | 4
C#CCNC(=O)C1=C[C@@H](c2coc3ccccc3c2=O)C[C@@H](OCc2ccc(CO)cc2)O1 | 36* | 22 | -1 | 3 | -13 | 1
O=C(CSc1nnc(-c2ccncc2)n1-c1ccccc1)NC1CC1 | -5 | -5 | -2 | -4 | 4 | -2
